ERAP1 HTS inh = inhibitors of human ERAP1 aminopeptidase; Q9NZ08; AID 652197; 340,000 compounds, 0.15% hits; inhibition, % at 10.7 µM; recombinant ERAP1, Leu-AMC fluorescence, 60 min;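 active = mean replicate inhibition of at least 30%, or all replicates individually reaching that 30% level; inactive = mean below 30% and not every replicate reaching it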
Target sequence (Q9NZ08 whole entry, looked up): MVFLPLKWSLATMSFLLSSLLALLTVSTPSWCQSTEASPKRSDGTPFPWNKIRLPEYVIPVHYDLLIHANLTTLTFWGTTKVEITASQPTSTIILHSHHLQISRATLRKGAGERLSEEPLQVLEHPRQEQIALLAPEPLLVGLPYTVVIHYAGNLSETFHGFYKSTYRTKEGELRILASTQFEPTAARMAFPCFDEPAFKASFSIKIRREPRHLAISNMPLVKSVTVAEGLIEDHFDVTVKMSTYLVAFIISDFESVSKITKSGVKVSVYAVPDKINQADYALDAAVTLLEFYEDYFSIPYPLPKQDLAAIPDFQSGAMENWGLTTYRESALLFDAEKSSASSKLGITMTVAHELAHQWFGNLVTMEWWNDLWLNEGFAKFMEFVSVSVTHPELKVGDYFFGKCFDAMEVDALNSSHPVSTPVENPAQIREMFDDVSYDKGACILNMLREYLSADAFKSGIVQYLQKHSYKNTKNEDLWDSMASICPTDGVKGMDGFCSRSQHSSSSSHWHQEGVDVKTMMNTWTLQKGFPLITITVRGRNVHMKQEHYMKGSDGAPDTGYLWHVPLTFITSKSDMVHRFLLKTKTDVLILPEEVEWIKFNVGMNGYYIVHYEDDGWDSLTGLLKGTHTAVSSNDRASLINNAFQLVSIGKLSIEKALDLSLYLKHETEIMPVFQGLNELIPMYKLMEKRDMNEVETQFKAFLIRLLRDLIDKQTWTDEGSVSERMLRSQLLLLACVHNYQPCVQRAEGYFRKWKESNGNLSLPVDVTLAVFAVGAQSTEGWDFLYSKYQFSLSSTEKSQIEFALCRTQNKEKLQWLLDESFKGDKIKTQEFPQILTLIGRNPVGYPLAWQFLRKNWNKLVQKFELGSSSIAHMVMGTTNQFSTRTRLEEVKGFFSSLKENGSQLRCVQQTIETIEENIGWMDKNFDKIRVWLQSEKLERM
FGF22 binding = shifts melting point of recombinant human FGF22; recombinant FGF22 thermal shift, SYPRO orange fluorescence; percent of sucrose octasulfate shift, DMSO zero; activity (Tm shift, normalised), % at 9.99 µM; 340,000 compounds, 1.5% hits;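 active = mean Tm shift, scaled 0 neutral to 100 positive control, at about 1.3% or above, every replicate too, limit read from the data; inconclusive = no clear call, values can overlap the other calls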
DENV2 CPE = protects cells from dengue virus 2 cytopathic effect; 350,000 compounds, 1.7% hits; AID 651640; DENV2-infected cells, cytopathic effect rescue, plate reader; CPE inhibition, % at 9.99 µM; in the data active = CPE inhibition above about 20%, passing the limit was not always enough; inconclusive = no clear call, values can overlap the other calls; tested in BHK-21 cells
E-selectin induc = E-selectin induction on HUVECs; P16581; HUVEC E-selectin immunofluorescence imaging; normalized: neutral wells 0, TNF-alpha wells 100; activation, % at 7.58 µM; 260,000 compounds, 0.37% hits; AID 686992;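 active = mean E-selectin-positive cell signal at least 10% of the positive control, reached in at least 60% of replicates, without over 20% cell loss; inconclusive = no rule given, readout overlaps actives, possibly toxicity-flagged; inactive = the rest, including those meeting only one limit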
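Test system – human umbilical vein endothelial cells (HUVEC), E-selectin induction · Input – 3,000 HUVEC seeded per well · Buffer or medium – EGM-2, gelatin · Compound dosing – single-point compound dose · Detection – immunofluorescence imaging · Measure – percent E-selectin-positive cells · Controls – TNF-alpha high, DMSO low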
F508del corr = CFTR F508del correction in bronchial cells | CFBE cells, YFP halide quenching; stimulated with forskolin plus potentiator P3; % fluorescence drop versus neutral controls | activity (quench increase), % at 7.58 µM | 350,000 compounds, 0.36% hits;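 active = mean added fluorescence quench of at least 8% versus neutral control, with both replicates also reaching 8%; inconclusive = only one of the mean or replicate conditions met; inactive = mean below 8% and not both replicates reaching 8%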;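 also: cells transiently co-express mutant CFTR-F508del with the halide-sensitive YFP; corrector assay measuring rescue of mutant channel to the surface after 24 h compound exposure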
Hits are given with their value; . = inactive; ? = inconclusive; / = no result given; ! = a repeat was not active. In the library only some 3.7% were active in any assay of this set; here they are far more common.

SMILES | ERAP1 HTS inh | FGF22 binding | DENV2 CPE | E-selectin induc | F508del corr
COc1cc(/C=N/NC(=O)c2ccncc2)ccc1OC(=O)c1ccccc1Cl | . | 43 | . | / | .
C=C1C(C(=O)Nc2cccc(OC)c2)C1C(=O)Nc1cccc(OC)c1 (stereo not drawn) | . | 44 | . | / | .
COc1ccc2c3c([nH]c2c1)[C@H](CO)N(C(=O)CC1CC1)CC31CCN(C(=O)CC2CC2)CC1 | . | / | . | . | .
CO[C@@H]1CN(C)C(=O)c2ccc(NS(=O)(=O)c3cn(C)cn3)cc2OC[C@H](C)N(CC2CC2)C[C@H]1C | . | . | . | . | .
COc1cccc(-c2ccc(C3[C@@H]4CN(C(=O)Nc5ccccc5F)C[C@H]3N4)cc2)c1 (stereo partly drawn) | / | . | 32! | . | .
CN1CCN(c2nc(-c3ccc(C(C)(C)C)cc3)nc3ccccc23)CC1 | . | . | . | . | .
C[C@@H]1CN([C@H](C)CO)S(=O)(=O)c2ccc(-c3ccc(F)cc3)cc2O[C@H]1CN(C)Cc1cccc(F)c1 | / | / | / | . | .
CC=Cc1ccc2n(c1=O)C[C@H]1[C@H](CO)[C@@H](C(=O)NC3CCCC3)N(CC3CCCCC3)[C@@H]21 (mixture of isomers) | . | . | . | . | .
Cc1ccc(NS(=O)(=O)c2ccc(C(=O)OCC(=O)Nc3cc(C)on3)cc2)cc1 | . | 43 | . | / | .
O=C(C[C@H]1CC[C@@H](NS(=O)(=O)c2cccc(F)c2)[C@H](CO)O1)N1CCCCC1 | . | . | 25.4 | . | .
C[C@H](CO)N1C[C@H](C)[C@@H](CN(C)Cc2ccc(C(F)(F)F)cc2)Oc2ccc(NC(=O)Cc3cn(C)c4ccccc34)cc2CC1=O | . | . | . | . | .
CNC(=O)C[C@@H]1CC[C@@H]2[C@@H](COc3ccc(NC(=O)Nc4ccc(C)cc4)cc3C(=O)N2C)O1 | . | . | . | . | .
CC(C)NC(=O)Nc1ccc2c(c1)C(=O)N([C@H](C)CO)C[C@@H](C)[C@@H](CN(C)Cc1ccc(Cl)c(Cl)c1)O2 | . | . | . | . | .
CCNC(=O)C[C@H]1C=C[C@@H](NC(=O)C2CCC2)[C@@H](CO)O1 | . | . | . | . | .
COc1cccc(C#Cc2cnc3c(c2)C(=O)N([C@H](C)CO)C[C@H](C)[C@@H](CN(C)C(C)=O)O3)c1 | . | . | 24 | . | .
C/C=C/c1cnc2c(c1)C(=O)N([C@H](C)CO)C[C@H](C)[C@H](CN(C)Cc1cccc(C(=O)O)c1)O2 | . | . | . | . | .
CC(C)NC(=O)N(C)C[C@@H]1Oc2ncc(C#Cc3ccc(F)cc3)cc2C(=O)N([C@H](C)CO)C[C@H]1C | . | . | . | . | .
CC=Cc1ccc2n(c1=O)C[C@H]1[C@H](CO)[C@@H](C(=O)N[C@@H](C)c3ccccc3)[C@@H]2N1Cc1ccncc1 (mixture of isomers) | . | 16 | . | . | .
Cc1noc(C)c1NC(=O)Nc1ccc2c(c1)C(=O)N([C@H](C)CO)C[C@H](C)[C@H](CN(C)C(=O)Nc1ccccc1)OCCCC[C@@H](C)O2 | . | . | . | . | .
COc1ccc(CNC(=O)C2CC(c3cccc([N+](=O)[O-])c3)=NO2)cc1 (stereo not drawn) | . | . | . | . | .
O=C(NCc1ccccn1)C(=O)Nc1nc(C23CC4CC(CC(C4)C2)C3)cs1 | . | . | . | / | .
O=C(Nc1ccc(F)cc1)N[C@H]1CC[C@H](CCNS(=O)(=O)c2ccccc2F)O[C@H]1CO | . | . | . | . | .
COc1ccc2c3c(n(C)c2c1)[C@H](CO)N(C(=O)Nc1ccc(F)cc1)CC31CN(C(=O)c2ccccc2F)C1 | . | . | . | . | .
COc1ccc(CNC(=O)N2CCc3nc(Nc4cc(OC)c(OC)c(OC)c4)ncc3C2)cc1 | . | . | . | . | .
C[C@H]1CN([C@@H](C)CO)C(=O)Cc2cc(NC(=O)CCCCCC(=O)Nc3ccccc3N)ccc2O[C@@H]1CN(C)S(=O)(=O)c1ccccc1 | . | . | 78.8 | . | .
SMILES | ERAP1 HTS inh | FGF22 binding | DENV2 CPE | E-selectin induc | F508del corr
O=C(OCC(=O)c1c[nH]c2ccccc12)c1cc(Br)ccc1O | . | 43.3 | . | . | .
Cc1c(C#N)c(NC(=O)CCl)n(Cc2ccccc2)c1C | . | . | . | / | .
COc1ccc(NC(=O)N(C)C[C@H]2Oc3ccc(NC(=O)CCCCCC(=O)Nc4ccccc4N)cc3C(=O)N([C@H](C)CO)C[C@@H]2C)cc1 | . | . | . | / | .
O=C(NCC[C@@H]1CC[C@H](NS(=O)(=O)c2cccc(Cl)c2)[C@H](CO)O1)c1cnccn1 | . | . | . | . | .
CO[C@@H]1CN(C)C(=O)c2ccc(NC(=O)c3cc(C)on3)cc2OC[C@H](C)N(C(=O)C2CC2)C[C@H]1C | . | . | 32.4 | . | .
O=S(=O)(NC(CO)Cc1ccccc1)c1ccc(Br)cc1F (stereo not drawn) | . | 43 | . | . | .
COc1ccc(OC)c(C2C(C(=O)Nc3ccc(F)cc3)=C(C)Nc3nc(CCCO)nn32)c1 (stereo not drawn) | . | . | . | . | .
Cn1ncc(Cl)c1C(=O)N1CCN(S(=O)(=O)c2ccc(F)cc2)CC1 | . | . | ? | . | .
CC(C)C[C@H]1CN([C@@H](Cc2ccc(O)cc2)CN2CCC[C@H]2CN2C(=O)C(=O)NC[C@@H]2Cc2ccccc2)C(=O)C(=O)N1CC1CCCCC1 | . | . | . | . | 8.4
COc1cccc(S(=O)(=O)N2C[C@H](O)COC[C@H]3O[C@H](CC(=O)N4CCOCC4)CC[C@@H]32)c1 | . | . | . | . | .
C[C@H]1CCCCO[C@H](CN(C)C(=O)Nc2ccc(F)cc2)[C@@H](C)CN([C@@H](C)CO)C(=O)c2cc(NS(=O)(=O)c3ccccc3)ccc2O1 | . | . | 53.1 | . | .
c1ccc(CCCCN2C(Nc3ccccc3)=NC[C@@H]2Cc2ccccc2)cc1 | . | . | 24 | . | .
Cc1ccc(NC2CCCN(C(=O)c3ccoc3)C2)cc1C (stereo not drawn) | . | . | . | / | .
COC(=O)N1CCCCC1c1cc(C(=O)Nc2ccc(OC)cc2C)no1 (stereo not drawn) | . | . | 51 | . | .
C[C@@H]1CN([C@H](C)CO)C(=O)Cc2cc(NC(=O)Cn3cnnn3)ccc2O[C@H]1CN(C)C(=O)Nc1ccc(C(F)(F)F)cc1 | . | . | 30.4 | 32.3 | .
CCN(CC)CCNc1ccc(CO)c2oc3cc(Cl)ccc3c(=O)c12 | . | . | 64.0 | / | 9.0
COc1cccc(CNC(=O)c2ccc(OC)c(S(=O)(=O)NC3CCCC3)c2)c1 | . | . | . | . | .
O=C(c1cc2cc(Br)ccc2s1)N1CCOCC1 | . | 43.0 | . | / | .
C[C@@H](O)C#Cc1cnc2c(c1)C(=O)N([C@@H](C)CO)C[C@H](C)[C@H](CN(C)Cc1ccccn1)O2 | . | . | . | . | .
N#CCCc1cccc(CCC#N)c1 | . | . | 119.5 | . | .
CCN1C(=O)c2cccc3c(N)ccc(c23)C1=O | . | . | . | . | 19
C[C@H](CO)N1C[C@H](C)[C@@H](CN(C)S(=O)(=O)c2ccccc2)Oc2ccc(NC(=O)Nc3ccc(C(F)(F)F)cc3)cc2C1=O | . | . | . | 431! | .
CO[C@H]1CN(C)C(=O)c2ccc(NS(=O)(=O)c3ccc(Oc4ccccc4)cc3)cc2OC[C@H](C)NC[C@H]1C | . | . | 22 | . | .
COc1cc(/C=C/C(=O)O)ccc1S(=O)(=O)N1CCCc2ccccc21 | . | 43.5 | . | / | .
C[C@H](CO)N1C[C@H](C)[C@@H](CN(C)C(=O)c2ccccc2)Oc2cc(C3=CCCC3)ccc2S1(=O)=O | . | . | . | . | .
CN(C)CCNc1ccc(CO)c2oc3ccc(O)cc3c(=O)c12 | . | . | . | . | .
CO[C@H]1CN(C)C(=O)c2ccc(NS(C)(=O)=O)cc2OC[C@@H](C)N(C(=O)C2CCOCC2)C[C@H]1C | . | . | . | . | .
Cc1ccc(S(=O)(=O)N(C)C[C@@H]2Oc3c(NS(=O)(=O)c4ccc(Cl)cc4)cccc3C(=O)N([C@@H](C)CO)C[C@H]2C)cc1 | . | . | . | 49 | .

Source: PubChem
